Assay results pooled from the literature.
Each line is one published result; the experiments were not run side by side.
Target: Serine/threonine-protein kinase PAK 1 (PAK1, Homo sapiens, UniProt Q13153)

O=C(c1ccc(Nc2nccc(-c3cc4ccccc4s3)n2)cc1)N1CCC(N2CCCC2)CC1 gave a remaining binding of 80% (binding; competition with immobilised ligand; 1 µM).
The remaining binding of COc1ccnn2ncc(-c3ccnc(N(C)C)n3)c12 is reported as 79% (binding; 1 µM).
With CO[C@@H](C)c1c(Nc2ccc([C@@H](N(C)C(=O)C3CCS(=O)(=O)CC3)C(F)(F)F)cc2)cnc2cc(Cl)nn12 the remaining binding was 83% (cell-free assay; competition with immobilised ligand; 1 µM).
For CN(C)c1nccc(-c2cnn3ncccc23)n1, the remaining binding was 100% (binding; 1 µM).
c1cncc(-c2cccc(Nc3nccc(NC4CCCCC4)n3)c2)c1 has a remaining binding of 85% (binding; competition with immobilised ligand; 10 µM).
O=C(Nc1cccnn1)N1CCC(=Cc2cccc(Oc3ccc(C(F)(F)F)cn3)c2)CC1 gave a remaining binding of 72% (cell-free assay; competition with immobilised ligand; 1 µM).
COc1cnc(Nc2cccc(S(N)(=O)=O)c2)nc1N1CCN(c2ccccc2)C(=O)C1 gave a remaining binding of 100% (binding; competition with immobilised ligand; 1 µM).
The remaining binding of N[C@H]1CCN(c2nccc(-c3cnn4ncccc34)n2)C1 is reported as 100% (binding; 1 µM).
C[C@@H](c1ccc(-n2cnc3c(N)ncnc32)cc1)N1CCc2nn(C)c(Cc3ccccc3)c2C1=O has a remaining binding of 97% (binding; competition with immobilised ligand; 0.1 µM).
COc1cc(-c2cn(C3CCc4c(F)cccc4N(CC(F)(F)F)C3=O)nn2)ccc1-n1cnc(C)c1 (stereo not shown) gave a remaining binding of 93% (cell-free assay; competition with immobilised ligand; 1 µM).
O=C(c1ccc(Nc2ncc(Cl)c(-c3ccc(Cl)s3)n2)cc1)N1CCC(N2CCCC2)CC1 has a remaining binding of 68% (binding; competition with immobilised ligand; 1 µM).
With C[C@@H]1CN(c2ccc3ncc(-c4ccc5[nH]nc(C6CC6)c5c4)n3n2)C[C@H](C)O1 the remaining binding was 100% (binding; competition with immobilised ligand; 50 nM).
For NS(=O)(=O)c1cc(NC(=O)Cc2ccccc2)ccc1Oc1cccc(Cl)c1, the remaining binding was 88% (cell-free assay; competition with immobilised ligand; 1 µM).
The remaining binding of O=C(NCC1CCOCC1)c1n[nH]cc1NC(=O)c1c(F)cccc1F is reported as 100% (binding; competition with immobilised ligand; 1 µM).
For CN(CCCC(F)(F)F)c1nccc(-c2cnn3ncccc23)n1, the remaining binding was 98% (binding; 1 µM).
CN(C)c1ncnc(-c2ccc3nc(Nc4cc(CN5CCN(C(=O)CC(F)(F)F)CC5)ccn4)[nH]c3c2)c1Cl gave a remaining binding of 100% (cell-free assay; competition with immobilised ligand; 1 µM).
